ChEMBL document CHEMBL1221338, “New antitumoral agents I: In vitro anticancer activity and in vivo acute toxicity of synthetic 1,5-bis(4-hydroxy-3-methoxyphenyl)-1,4-pentadien-3-one and derivatives” (Bioorg Med Chem, 2010)

Experiments:
NCI-H460 = assay: Antitumor activity against human NCI-H460 cells after 48 hrs by SRB assay; assay type: functional, cell-based; details: NCI-H460, 48 h
Summary of the method: (§1)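 Human tumor lines in medium with 5% FBS and gentamicin, exposed in 96-well plates to four concentrations given in DMSO for 48 h at 37 °C, 5% CO₂. Cells fixed with trichloroacetic acid (added as 50% solution) for 30 min at 4 °C, washed, dried, stained with sulphorhodamine B. Protein content read at 540 nm.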

OVCAR-3 = assay: Antitumor activity against human OVCAR-3 cells after 48 hrs by SRB assay; assay type: functional, cell-based; details: OVCAR-3, 48 h; summary of the method: as §1
UACC-62 = assay: Antitumor activity against human UACC62 cells after 48 hrs by SRB assay; assay type: functional, cell-based; details: UACC-62, 48 h; summary of the method: as §1
K562 = assay: Antitumor activity against human K562 cells after 48 hrs by SRB assay; assay type: functional, cell-based; details: K562, 48 h; summary of the method: as §1
HT-29 = assay: Antitumor activity against human HT-29 cells after 48 hrs by SRB assay; assay type: functional, cell-based; details: HT-29, 48 h; summary of the method: as §1
[1] = Antitumor activity against human 786-O cells after 48 hrs by SRB assay; assay type: functional, cell-based; details: 786-0, 48 h; summary of the method: as §1
PC-3 = assay: Antitumor activity against human PC3 cells after 48 hrs by SRB assay; assay type: functional, cell-based; details: PC-3, 48 h; summary of the method: as §1
MCF7 = assay: Antitumor activity against human MCF7 cells after 48 hrs by SRB assay; assay type: functional, cell-based; details: MCF7, 48 h; summary of the method: as §1
[2] = Antitumor activity against human NCI/ADR cells after 48 hrs by SRB assay; assay type: functional, cell-based; details: NCI/ADR-RES; summary of the method: as §1
L1210 = assay: Antiproliferative activity against mouse L1210 cells after 24 hrs by MTT assay; assay type: functional, cell-based; details: L1210, 24 h
Summary of the method: (§2)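 Murine tumor cells grown to confluence, then exposed for 24 h to a range of concentrations diluted in Miglyol 810, with a Miglyol-only diluent control. MTT (5 mg/ml stock) added for 3 h at 37 °C, 5% CO₂. Plates centrifuged, supernatant removed, formazan dissolved in DMSO, absorbance read at 540 nm.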

[3] = Antiproliferative activity against mouse macrophages after 24 hrs by MTT assay; assay type: cell-based; details: Macrophage
Summary of the method: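 Peritoneal macrophages lavaged from anesthetized normal Balb-C mice with heparinized saline. Cells pelleted, resuspended in RPMI-1640 with 10% FBS at 10⁶/ml, plated, and exposed for 24 h to compound dilutions in Miglyol 810, with a diluent control. MTT (5 mg/ml stock) for 3 h at 37 °C, formazan dissolved in DMSO, read at 540 nm.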

[4] = Toxicity in Swiss albino mouse for 14 days; assay type: organism-based; details: in vivo
Summary of the method: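 Male albino Swiss mice (~25 g; 20 animals split equally into treated and control groups), acclimatised at least 7 days and fasted 12 h. Single intraperitoneal dose of 1, 2.5 or 5 g/kg body weight. Deaths and signs of toxicity observed for at least 14 days. LD50 by Litchfield and Wilcoxon's method; OECD425 protocol.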

B16-F10 = assay: Antiproliferative activity against mouse B16F10 cells after 24 hrs by MTT assay; assay type: functional, cell-based; details: B16-F10, 24 h; summary of the method: as §2

IC50 (NCI-H460) [µM]	IC50 (OVCAR-3) [µM]	IC50 (K562) [µM]	IC50 (HT-29) [µM]	IC50 (PC-3) [µM]	IC50 (MCF7) [µM]	Compound	IC50 (UACC-62) [µM]	IC50 [1] [µM]	IC50 [2] [µM]	IC50 (L1210) [µM]	IC50 [3] [µM]	LD50 at 336 h [4] [mg/kg]	IC50 (B16-F10) [µM]
34.1	30.3	4.8	4.04	60.5	18.2	COc1cc(/C=C/C(=O)/C=C/c2ccc(OCC=C(C)C)c(OC)c2)ccc1OCC=C(C)C	30.6	7.87	7.22	–	–	–	–
6.89	115	7.59	3.37	4.25	5.24	COc1cc(/C=C/C(/C=C/c2ccc(O)c(OC)c2)=C(C#N)C#N)ccc1O	3.34	7.14	2.97	–	–	–	–
1.86	2.32	1.83	2.43	2.32	2	COc1ccc(/C=C/C(=O)/C=C/c2ccc(OC)c(OC)c2)cc1OC	2.12	3.36	2.37	–	–	–	–

Compound	IC50 (NCI-H460) [µM]	IC50 (OVCAR-3) [µM]	IC50 (K562) [µM]	IC50 (HT-29) [µM]	IC50 (PC-3) [µM]	IC50 (MCF7) [µM]	IC50 (UACC-62) [µM]	IC50 [1] [µM]	IC50 [2] [µM]	IC50 (L1210) [µM]	IC50 [3] [µM]	LD50 at 336 h [4] [mg/kg]	IC50 (B16-F10) [µM]
COc1cc(/C=C/C(=O)/C=C/c2ccc(O)c(OC)c2)ccc1O	1.53	2.2	1.84	2.3	1.25	0.12	0.09	1.99	0.83	56.1	51.8	8540	21.5
COc1cc(/C=C/C(=O)/C=C/c2ccc(OC(C)=O)c(OC)c2)ccc1OC(C)=O	1.7	1.39	1.41	1.48	0.95	1.09	4.31	0.66	3.12	246	275	3680	220
